The values that follow come from PubChem BioAssay.

A short description of assay [1]: reducers of endogenous Her2 protein level, primary screen, SKBR3 breast tumor cells, AlphaScreen, ATP viability (AID 461;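 active = Her2 level under about 52% in both replicate screens, with viability over 70% of control, limit read from the data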;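 as to Her2 level: lower value means less Her2 protein in the cells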;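 as to viability: percent of carrier control wells set as 100% viability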). Particulars: 18-24 h, measured here: SKBR3 viability, ATP luminescence, at 10 µM.
For assay [2], the target named is Receptor tyrosine-protein kinase erbB-2 (Homo sapiens) (UniProt P04626). The description is as above. Conditions: 18-24 h, at 10 µM, stronger effect = lower value.
Assay [3] can be described thus: SK-BR-3 cell growth inhibitors, pilot screen, 24 h, human (AID 572).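 Also: compound exposure lasted between 18 and 24 h rather than exactly 24 h; 100% = carrier-treated control wells.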 Conditions: SK-BR-3 viability, CellTiter-Glo luminescence, at 10 µM, stronger effect = lower value.
Assay [4] is described as follows: HUVEC growth inhibition – cell-based, human, primary screen (AID 575;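 active = viability at or below 30% in both replicate assays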;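 also: 100% = median of untreated cell wells with 0.1% DMSO on each plate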). Particulars: HUVEC proliferation, CellTiter-Glo luminescence, 72 h; at 10 µM; stronger effect = lower value. In a few lines: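 System – primary HUVEC, no more than 12 passages · Medium – Low-serum (2% FBS) EBM, supplemented · Times – 72 h exposure, 37 °C, 5% CO2, 30 min RT equilibration · Measured by – luminescent ATP assay · Read-out – % viability relative to median vehicle-well signal on each plate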

Assay [5] in a line: growth inhibitors of H69AR lung tumor, primary screen, human, duplicate replicates (AID 580;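 active = viability at or under a set limit in both replicates, limit being median viability minus 3 SD, cut at about 48% in these data, passing the limit was not always enough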;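 also: 100% = mean luminescence of untreated wells and 0% = no signal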). Particulars: H69AR lung tumor cells viability, ATP luminescence, 72 h; at 10 µM; stronger effect = lower value.
Assay [6] can be described thus: reversal of MRP1-mediated doxorubicin resistance, pilot screen, H69AR cells, doxorubicin co-treatment (AID 601;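 active = viability loss from added drug above about 55%, and viability with drug at most 40%, in both replicates, limit read from the data, passing the limit was not always enough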). Conditions: CellTiter-Glo, 72 h, at 10 µM; for differential viability (reversal): stronger effect = higher value. (In general: In ATP-based viability assays light output follows the ATP content of the culture.)
Assay [7] is described as follows: 384-well plate pilot, post-Golgi transport modulator project, inhibition of yeast transport mutant growth (AID 636; in the data active = inhibition above about 31%). Conditions: absorbance 615 nm, about 18 h, stronger effect = higher value.
Assay [8] in a line: growth suppression of yeast trafficking mutant, preliminary HTS, modulators of trafficking downstream of Golgi apparatus project, 1536-format plate, OD 615 nm (AID 637; in the data active = inhibition above about 30%). Conditions: yeast transport mutant growth, absorbance 615 nm, 18 h; stronger effect = higher value.
Setting [9] is: H69AR cells + 2 uM doxorubicin, measured here: viability with 2 uM doxorubicin, stronger effect = lower value.
Where [10] appears, read: H69AR cells, compound alone cytotoxicity.

Calls of active or inactive are those of the source.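 The calls were made as follows, unless noted: active = viability at or below 10% of carrier control in both of two separate runs; inconclusive = viability at or below 10% in only one of the two runs; inactive = the rest.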

Chain of Receptor tyrosine-protein kinase erbB-2 (Homo sapiens) (P04626 whole entry, looked up): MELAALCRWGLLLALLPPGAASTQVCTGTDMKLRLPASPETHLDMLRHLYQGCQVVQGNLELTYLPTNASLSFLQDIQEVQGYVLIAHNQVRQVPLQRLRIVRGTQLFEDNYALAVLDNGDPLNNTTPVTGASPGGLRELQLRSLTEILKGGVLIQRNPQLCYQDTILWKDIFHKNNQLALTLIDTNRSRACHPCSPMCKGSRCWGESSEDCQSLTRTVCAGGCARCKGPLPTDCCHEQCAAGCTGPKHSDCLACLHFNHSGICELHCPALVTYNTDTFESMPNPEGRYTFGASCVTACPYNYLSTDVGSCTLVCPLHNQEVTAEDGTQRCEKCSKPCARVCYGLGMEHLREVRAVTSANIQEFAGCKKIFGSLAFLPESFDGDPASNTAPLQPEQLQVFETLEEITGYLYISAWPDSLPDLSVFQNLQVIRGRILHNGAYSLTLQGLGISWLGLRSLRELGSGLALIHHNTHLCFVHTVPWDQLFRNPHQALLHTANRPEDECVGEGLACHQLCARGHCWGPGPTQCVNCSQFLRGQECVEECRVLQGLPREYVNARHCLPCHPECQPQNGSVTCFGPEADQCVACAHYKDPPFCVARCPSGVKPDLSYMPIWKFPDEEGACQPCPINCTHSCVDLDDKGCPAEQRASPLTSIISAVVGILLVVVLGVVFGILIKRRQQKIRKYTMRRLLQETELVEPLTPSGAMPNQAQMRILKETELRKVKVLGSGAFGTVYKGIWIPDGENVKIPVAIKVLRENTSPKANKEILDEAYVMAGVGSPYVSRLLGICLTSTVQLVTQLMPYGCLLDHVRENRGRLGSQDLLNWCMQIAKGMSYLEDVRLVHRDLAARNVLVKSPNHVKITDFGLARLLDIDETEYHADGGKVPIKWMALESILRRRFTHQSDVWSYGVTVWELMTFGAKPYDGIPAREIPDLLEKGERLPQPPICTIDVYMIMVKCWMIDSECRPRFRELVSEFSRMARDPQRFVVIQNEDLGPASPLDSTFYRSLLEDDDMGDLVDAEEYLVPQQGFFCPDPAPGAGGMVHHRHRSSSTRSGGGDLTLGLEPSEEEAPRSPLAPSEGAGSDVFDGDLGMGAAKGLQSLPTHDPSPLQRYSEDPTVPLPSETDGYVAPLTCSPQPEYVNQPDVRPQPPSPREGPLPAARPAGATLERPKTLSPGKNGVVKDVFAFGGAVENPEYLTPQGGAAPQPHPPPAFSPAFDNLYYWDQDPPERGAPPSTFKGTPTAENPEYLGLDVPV

One may read the viability as a read-out of living cells in per cent, often relative to untreated cells. The inhibition is the relative decrease from the control value, in per cent. `O=C1C(Cl)=C(N2CCCCC2)C(=O)N1c1ccccc1Cl`: the viability is 106% in assay [1]; 106% (inactive) in assay [3]; 89.7% (inactive) in assay [4]; 81.8% (inactive) in assay [5]; 80.4% in assay [6] (setting [9]); 81.8% in assay [6] (setting [10]). Moreover, the Her2 level in assay [2] is 79.5% (inactive). In assay [6] (H69AR cells + 2 uM doxorubicin), the differential viability (reversal) was 1.39% (inactive). In addition, the inhibition in assay [7] is -2.6% (inactive); in assay [8], 2.95% (inactive).
Take `O=C(O)Cn1cc(C(=O)c2ccco2)c2ccccc21`: the viability was 95% in assay [1]; 95% (inactive) in assay [3]; 105% (inactive) in assay [4]; 85.5% (inactive) in assay [5]; 90.3% in assay [6] (setting [9]); 85.5% in assay [6] (setting [10]). In assay [2], the Her2 level is 100% (inactive). Besides, in assay [6] (H69AR cells + 2 uM doxorubicin), the differential viability (reversal) was -4.73% (inactive). Also, the results for the inhibition in assay [7] and in assay [8] were -0.52% (inactive) and 3.61% (inactive), respectively.
With `COc1ccc(CNC(=O)COC(=O)c2n[nH]c3ccccc23)cc1OC`, the viability in assay [1] is 88%; in assay [3], 88% (inactive); in assay [4] it was 89.7% (inactive); in assay [5] it was 92.6% (inactive); in assay [6] (setting [9]), 84.6%; in assay [6] (setting [10]), 92.6%. The Her2 level in assay [2] is 84.5% (inactive). The differential viability (reversal) in assay [6] (H69AR cells + 2 uM doxorubicin) was 8.04% (inactive). Also, the results for the inhibition in assay [7] and in assay [8] were -7.47% (inactive) and 2.38% (inactive), respectively.
As for `Cc1ccc(NC2=NC3(CCCCC3)N=C(N)N2)c(C)c1`, the viability in assay [1] is 114%; in assay [3] it was 114% (inactive); in assay [4], 87.9% (inactive); in assay [5], 102% (inactive); in assay [6] (setting [9]) it was 83.9%; in assay [6] (setting [10]) it was 102%. In addition, the Her2 level in assay [2] was 96% (inactive). In assay [6] (H69AR cells + 2 uM doxorubicin), the differential viability (reversal) is 18.6% (inactive). Further, the inhibition in assay [7] is 2.16% (inactive); in assay [8], -5.87% (inactive).
Turning to `CCOC(=O)CNC(=O)Nc1ccccc1C(=O)OC`, the viability in assay [1] was 116%; in assay [3] it was 116% (inactive); in assay [4] it was 96.7% (inactive); in assay [5], 94.1% (inactive); in assay [6] (setting [9]), 85.3%; in assay [6] (setting [10]) it was 94.1%. Further, in assay [2], the Her2 level is 86.5% (inactive). In assay [6] (H69AR cells + 2 uM doxorubicin), the differential viability (reversal) is 8.77% (inactive). In addition, the inhibition was -2.5% (inactive) in assay [7] and 1.29% (inactive) in assay [8].
For the molecule `CCOC(=O)c1[nH]c(C)c(C(=O)NCC2CCCO2)c1C` (stereo not given), the viability in assay [1] is 99%; in assay [3] it was 99% (inactive); in assay [4], 108% (inactive); in assay [5], 101% (inactive); in assay [6] (setting [9]), 91.3%; in assay [6] (setting [10]), 101%. Further, in assay [2], the Her2 level is 92% (inactive). The differential viability (reversal) in assay [6] (H69AR cells + 2 uM doxorubicin) is 9.65% (inactive). In addition, the inhibition is -2.47% (inactive) in assay [7] and -0.32% (inactive) in assay [8].
Turning to `Cc1nnc(C)n1/N=C/c1cccc(Oc2ccccc2)c1`, the viability in assay [1] was 100%; in assay [3], 100% (inactive); in assay [4] it was 98% (inactive); in assay [5], 87.4% (inactive); in assay [6] (setting [9]), 82.6%; in assay [6] (setting [10]), 87.4%. The Her2 level in assay [2] was 78.5% (inactive). Further, the differential viability (reversal) in assay [6] (H69AR cells + 2 uM doxorubicin) is 4.77% (inactive). Besides, the inhibition is -1.97% (inactive) in assay [7] and 0.16% (inactive) in assay [8].
In the case of `COCCNC(=O)Cn1nc(C(F)(F)F)c(Br)c1C`, the viability in assay [1] is 118%; in assay [3] it was 118% (inactive); in assay [4], 90.4% (inactive); in assay [5], 108% (inactive); in assay [6] (setting [9]), 92.5%; in assay [6] (setting [10]) it was 108%. For the same molecule, in assay [2], the Her2 level is 104% (inactive). The differential viability (reversal) in assay [6] (H69AR cells + 2 uM doxorubicin) was 15.8% (inactive). Also, the inhibition in assay [7] was -4.27% (inactive); in assay [8], -0.81% (inactive).
`CCOC(=O)N1CCN(S(=O)(=O)c2ccc(F)c(C(=O)Nc3cc(C)cc(C)c3)c2)CC1`: the viability in assay [1] is 76%; in assay [3] it was 76% (inactive); in assay [4] it was 78.6% (inactive); in assay [5], 83.3% (inactive); in assay [6] (setting [9]) it was 81.9%; in assay [6] (setting [10]), 83.3%. In addition, the Her2 level in assay [2] is 112% (inactive). The differential viability (reversal) in assay [6] (H69AR cells + 2 uM doxorubicin) is 1.41% (inactive). Moreover, the inhibition in assay [7] is -2.11% (inactive); in assay [8], -11.8% (inactive).
Consider `Cc1nc2sc(C(c3ccccc3)N3CCN(c4ccccc4F)CC3)c(O)n2n1` (stereo not given), for which the viability in assay [1] is 91.5%; in assay [3], 91.5% (inactive); in assay [4], 97.6% (inactive); in assay [5], 100% (inactive); in assay [6] (setting [9]) it was 98.1%; in assay [6] (setting [10]) it was 100%. In addition, the Her2 level in assay [2] was 93.5% (inactive). In addition, the differential viability (reversal) in assay [6] (H69AR cells + 2 uM doxorubicin) is 2.07% (inactive). In addition, the inhibition is 0% (inactive) in assay [7] and -7.7% (inactive) in assay [8].
As to `CC(C)OC(=O)CN1C(=O)C(C)(C)Oc2ccc(C(=O)NC3CC3)cc21`, the viability in assay [1] was 96%; in assay [3], 96% (inactive); in assay [4] it was 93.1% (inactive); in assay [5], 91.6% (inactive); in assay [6] (setting [9]) it was 94.3%; in assay [6] (setting [10]) it was 91.6%. In assay [2], the Her2 level was 92.5% (inactive). The differential viability (reversal) in assay [6] (H69AR cells + 2 uM doxorubicin) was -2.77% (inactive). Also, the inhibition is -3.2% (inactive) in assay [7] and 1.94% (inactive) in assay [8].
On to `N#CCCN(C(=O)Nc1ccc(Cl)cc1)c1ccccc1`, for which the viability in assay [1] was 94%; in assay [3], 94% (inactive); in assay [4], 113% (inactive); in assay [5] it was 105% (inactive); in assay [6] (setting [9]), 95.5%; in assay [6] (setting [10]), 105%. Moreover, in assay [2], the Her2 level was 111% (inactive). Besides, the differential viability (reversal) in assay [6] (H69AR cells + 2 uM doxorubicin) was 9.02% (inactive). The inhibition in assay [7] is -2% (inactive); in assay [8] it was 0% (inactive).
As for `CCc1nnc(NC(=O)c2ccc(COc3ccccc3)o2)s1`, the viability was 97% in assay [1]; 97% (inactive) in assay [3]; 77.9% (inactive) in assay [4]; 111% (inactive) in assay [5]; 109% in assay [6] (setting [9]); 111% in assay [6] (setting [10]). Besides, in assay [2], the Her2 level is 104% (inactive). Also, in assay [6] (H69AR cells + 2 uM doxorubicin), the differential viability (reversal) was 2.33% (inactive). In addition, the inhibition was -3.97% (inactive) in assay [7] and -4.6% (inactive) in assay [8].
`Cc1nc(SCC(=O)N2CCC(C(N)=O)CC2)n[nH]1`: the viability in assay [1] was 94.5%; in assay [3] it was 94.5% (inactive); in assay [4], 109% (inactive); in assay [5], 95.5% (inactive); in assay [6] (setting [9]), 91.6%; in assay [6] (setting [10]), 95.5%. Moreover, the Her2 level in assay [2] is 108% (inactive). The differential viability (reversal) in assay [6] (H69AR cells + 2 uM doxorubicin) was 3.98% (inactive). Besides, the inhibition is -6.32% (inactive) in assay [7] and 1.45% (inactive) in assay [8].
